In PMC8039535 (Molecular Therapy. Nucleic Acids, 2021):

How the values were obtained:
[1] = Steroid pharmacokinetics after i.v. or s.c. administration; type: in vivo, CD1 mice; conditions: CD1, mouse, plasma, iv
Method in brief: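 CD1 mice (n = 4) received steroid i.v. or s.c. intrascapularly. Parent steroid was given in 0.6% ethanol in PBS; ester prodrugs were given within hFGF21 mRNA MC3 LNPs. Serial saphenous blood was drawn, with a terminal sample at 24 h. Parent steroid in plasma was quantified by UPLC–triple quadrupole MS.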

hFGF21 protein = type: in vivo; conditions: prodrug incorporated into the MC3 LNP, s.c., 0.3 mg/kg mRNA, CD1 mice
Method in brief: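 CD1 mice (n = 5) under light isoflurane received hFGF21 mRNA in MC3 LNPs (0.3 mg/kg mRNA) s.c. intrascapularly at 5 mL/kg. LNPs were with or without steroid ester prodrug at a prodrug steroid/mRNA weight ratio of 1:1. Saphenous blood was taken at 2, 5, 8 and 24 h. Plasma (3,000 × g, 10 min, 4°C) hFGF21 was measured by multiplex Luminex. AUC2–24 h was reported as a geometric mean.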

Compound	clearance [1] [mL/min/kg]	half-life ([1]; Half-life in plasma, i.v. administration, CD1 mice) [min]	Fold increase of hFGF21 AUC2–24 h versus MC3 LNP without steroid (hFGF21 protein) [fold]
CCCC1O[C@@H]2C[C@H]3[C@@H]4CCC5=CC(=O)C=C[C@]5(C)[C@H]4[C@@H](O)C[C@]3(C)[C@]2(C(=O)CO)O1 (stereo partly drawn) [Budesonide parent, budesonide]	121	~40	–
CCCCCCCCCCCCCC(=O)OCC(=O)[C@@]12O[C@H](CCC)O[C@@H]1C[C@H]1[C@@H]3C[C@H](F)C4=CC(=O)CC[C@]4(C)[C@@]3(F)[C@@H](O)C[C@@]12C [Rofleponide-C14]	–	–	3.8
